# Measured values published in ChEMBL document CHEMBL1949525, “Boranophosphate isoster controls P2Y-receptor subtype selectivity and metabolic stability of dinucleoside polyphosphate analogues” (J Med Chem, 2012).
# Active and inactive are the calls of the source. No cut-off for these calls is given here.
# What was measured:
# P2Y purinoceptor 1 = P2Y purinoceptor 1 (Meleagris gallopavo, UniProt P49652); assay: Agonist activity at turkey P2Y purinoceptor 1 expressed in human 1321N1 cells assessed as increase in intracellular calcium concentration by spectrofluorimetry; format: functional, cell-based
# [1] = Stability of the compound assessed as human e-NPP1-mediated hydrolysis at pH 8.5 after 20 mins by HPLC analysis; format: ADME; details: buffer, pH 8.5, 20 min; for Drug degradation: 20 min
# In short: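 Human NPP1 preparation preincubated 3 min at 37 °C in 1 mM CaCl2, 200 mM NaCl, 10 mM KCl, 100 mM Tris, pH 8.5. Started with 0.2 mM dinucleotide solution (added volume) and stopped after 20 min in ice-cold perchloric acid. Neutralised with KOH, then NMP formation followed by HPLC. Percent substrate hydrolysed is the mean of two experiments run in triplicate.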
# P2Y purinoceptor 6 = P2Y purinoceptor 6 (Rattus norvegicus, UniProt Q63371); assay: Agonist activity at rat P2Y purinoceptor 6 expressed in human 1321N1 cells assessed as increase in intracellular calcium concentration by spectrofluorimetry; format: functional, cell-based
# In short: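 1321N1 astrocytoma cells lacking endogenous P2Y receptors, stably transfected with turkey P2Y1, human P2Y2, human P2Y4 or rat P2Y6, grown in DMEM with 5% FBS, penicillin/streptomycin and 500 µg/mL G-418. Fura-2-loaded cell suspensions were exposed at 37 °C in 10 mM Hepes-buffered saline, pH 7.4, with 1 mM CaCl2 and 1 mM MgCl2. Peak [Ca2+]i rise by dual-excitation spectrofluorometry across concentrations; EC50 from curve fits; three experiments on separate days per subtype.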
# P2Y purinoceptor 2 [2] = molecular target: T1, P2Y purinoceptor 2 (Homo sapiens, UniProt P41231); assay: Agonist activity at human P2Y purinoceptor 2 expressed in human 1321N1 cells assessed as increase in intracellular calcium concentration by spectrofluorimetry; format: functional, cell-based
# P2Y purinoceptor 4 [3] = molecular target: T2, P2Y purinoceptor 4 (Homo sapiens, UniProt P51582); assay: Agonist activity at human P2Y purinoceptor 4 expressed in human 1321N1 cells assessed as increase in intracellular calcium concentration by spectrofluorimetry; format: functional, cell-based
# In short: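 1321N1 astrocytoma cells (no endogenous P2Y receptors) stably expressing hP2Y4, grown in DMEM with 5% FBS, penicillin/streptomycin and 500 μg/mL G-418. Fura-2-loaded cell suspensions; compounds applied at various concentrations, 37 °C, 10 mM Hepes-buffered saline pH 7.4 with 1 mM CaCl2/MgCl2. Peak [Ca2+]i rise by dual-excitation fluorometry gives EC50; UTP reference agonist; three experiments on separate days.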
# [4] = molecular target: P2Y purinoceptor 6 (Rattus norvegicus) (UniProt Q63371); assay: Antagonist activity at rat P2Y purinoceptor 6 expressed in human 1321N1 cells assessed as inhibition of UDP-induced increase in intracellular calcium concentration by spectrofluorimetry; format: functional, cell-based
# In short: (§1)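 Fura-2-loaded 1321N1 transfectants (turkey P2Y1, human P2Y2/P2Y4, rat P2Y6) in Hepes-buffered saline, pH 7.4, at 37 °C. Analogues were tested against equimolar reference agonist: 2-MeS-ADP for P2Y1, UTP for P2Y2/4, UDP for P2Y6. Blockade of the [Ca2+]i rise was followed by dual-excitation spectrofluorometry.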
# [5] = molecular target: P2Y purinoceptor 1 (Meleagris gallopavo) (UniProt P49652); assay: Antagonist activity at turkey P2Y purinoceptor 1 expressed in human 1321N1 cells assessed as inhibition of 2-Sme-ADP-induced increase in intracellular calcium concentration by spectrofluorimetry; format: functional, cell-based; in short: as §1
# P2Y purinoceptor 2 [6] = molecular target: T1, P2Y purinoceptor 2; assay: Antagonist activity at human P2Y purinoceptor 2 expressed in human 1321N1 cells assessed as inhibition of UTP-induced increase in intracellular calcium concentration by spectrofluorimetry; format: functional, cell-based; in short: as §1
# P2Y purinoceptor 4 [7] = molecular target: T2, P2Y purinoceptor 4; assay: Antagonist activity at human P2Y purinoceptor 4 expressed in human 1321N1 cells assessed as inhibition of UTP-induced increase in intracellular calcium concentration by spectrofluorimetry; format: functional, cell-based; in short: as §1
# Sequence of P2Y purinoceptor 6 (Q63371 whole entry): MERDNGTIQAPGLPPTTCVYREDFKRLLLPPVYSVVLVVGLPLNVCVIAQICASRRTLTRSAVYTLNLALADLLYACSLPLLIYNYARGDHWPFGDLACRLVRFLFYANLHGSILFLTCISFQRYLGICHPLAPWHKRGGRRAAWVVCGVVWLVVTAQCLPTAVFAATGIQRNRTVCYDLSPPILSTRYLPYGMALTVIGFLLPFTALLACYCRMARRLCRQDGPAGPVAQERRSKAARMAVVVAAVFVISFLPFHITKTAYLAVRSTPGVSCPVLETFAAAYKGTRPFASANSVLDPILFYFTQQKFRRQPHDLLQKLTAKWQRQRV
# Sequence of P2Y purinoceptor 6 (Rattus norvegicus) (Q63371 whole entry): as above
# Sequence of P2Y purinoceptor 1 (P49652 whole entry): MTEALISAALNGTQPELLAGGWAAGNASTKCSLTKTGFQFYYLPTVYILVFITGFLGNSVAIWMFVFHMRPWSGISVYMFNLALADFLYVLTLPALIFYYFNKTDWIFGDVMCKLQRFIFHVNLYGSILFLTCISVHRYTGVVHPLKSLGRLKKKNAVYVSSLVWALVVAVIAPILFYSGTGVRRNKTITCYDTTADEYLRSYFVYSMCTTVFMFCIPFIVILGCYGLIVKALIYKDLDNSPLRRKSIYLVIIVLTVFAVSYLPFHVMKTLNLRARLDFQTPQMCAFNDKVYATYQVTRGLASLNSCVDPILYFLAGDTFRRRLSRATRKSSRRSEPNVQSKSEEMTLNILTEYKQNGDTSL
# Sequence of P2Y purinoceptor 1 (Meleagris gallopavo) (P49652 whole entry): as above
# T1 sequence (P41231 whole entry): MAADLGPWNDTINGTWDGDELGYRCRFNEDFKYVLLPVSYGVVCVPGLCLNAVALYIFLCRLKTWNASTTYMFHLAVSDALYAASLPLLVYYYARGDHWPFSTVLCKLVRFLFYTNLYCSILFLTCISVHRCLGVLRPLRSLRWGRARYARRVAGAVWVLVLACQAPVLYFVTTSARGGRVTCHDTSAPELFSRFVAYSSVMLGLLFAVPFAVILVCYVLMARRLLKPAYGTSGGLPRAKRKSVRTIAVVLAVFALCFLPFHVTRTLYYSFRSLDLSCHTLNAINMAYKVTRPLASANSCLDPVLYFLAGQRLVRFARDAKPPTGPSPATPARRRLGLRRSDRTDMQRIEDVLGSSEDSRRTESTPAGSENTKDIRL
# T2 sequence (P51582 whole entry): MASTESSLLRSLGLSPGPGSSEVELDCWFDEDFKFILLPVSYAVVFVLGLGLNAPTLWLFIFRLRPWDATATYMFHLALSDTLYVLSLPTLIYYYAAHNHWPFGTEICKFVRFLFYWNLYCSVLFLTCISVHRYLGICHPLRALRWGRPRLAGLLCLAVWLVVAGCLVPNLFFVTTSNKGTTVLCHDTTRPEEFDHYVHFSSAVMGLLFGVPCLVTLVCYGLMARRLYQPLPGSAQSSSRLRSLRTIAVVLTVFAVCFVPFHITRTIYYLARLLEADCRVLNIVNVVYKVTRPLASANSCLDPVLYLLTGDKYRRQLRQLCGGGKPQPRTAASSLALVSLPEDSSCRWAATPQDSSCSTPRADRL
EC50 (P2Y purinoceptor 1; read-out: EC50),Drug degradation [1],EC50 (P2Y purinoceptor 6; read-out: EC50),Activity [4],Activity [5],Activity (P2Y purinoceptor 2 [6]),Activity (P2Y purinoceptor 4 [7]),Structure (SMILES),also measured
0.81 µM,3.3%,11.7 µM,–,–,–,–,BP(=O)(OP(=O)(O)OC[C@H]1O[C@@H](n2ccc(=O)[nH]c2=O)[C@H](O)[C@@H]1O)OP(=O)(O)OP(=O)(O)OC[C@H]1O[C@@H](n2cnc3c(N)ncnc32)[C@H](O)[C@@H]1O.CCCCN(CCCC)CCCC.CCCCN(CCCC)CCCC.CCCCN(CCCC)CCCC.CCCCN(CCCC)CCCC (stereo in doubt; 9B) [listing 1 of 2 here],EC50 (P2Y purinoceptor 2 [2]; 1321-n1): Not Active
–,3.5%,36.1 µM,–,–,–,–,BP(=O)(OC[C@H]1O[C@@H](n2ccc(=O)[nH]c2=O)[C@H](O)[C@@H]1O)OP(=O)(O)OP(=O)(O)OP(=O)(O)OC[C@H]1O[C@@H](n2ccc(=O)[nH]c2=O)[C@H](O)[C@@H]1O.CCCCN(CCCC)CCCC.CCCCN(CCCC)CCCC.CCCCN(CCCC)CCCC.CCCCN(CCCC)CCCC (stereo in doubt; 13A),EC50 (P2Y purinoceptor 1; 1321-n1): Not Active; EC50 (P2Y purinoceptor 4 [3]; read-out: EC50): 9.4 µM
4.3 µM,2.1%,–,–,–,–,–,BP(=O)(OP(=O)(O)OC[C@H]1O[C@@H](n2cnc3c(N)ncnc32)[C@H](O)[C@@H]1O)OP(=O)(O)OP(=O)(O)OC[C@H]1O[C@@H](n2cnc3c(N)ncnc32)[C@H](O)[C@@H]1O.CCCCN(CCCC)CCCC.CCCCN(CCCC)CCCC.CCCCN(CCCC)CCCC.CCCCN(CCCC)CCCC (stereo in doubt; 6B),–
–,–,–,inactive,inactive,inactive,inactive,BP(=O)(OC[C@H]1O[C@@H](n2cnc3c(N)ncnc32)[C@H](O)[C@@H]1O)OP(=O)(O)OP(=O)(O)OC[C@H]1O[C@@H](n2cnc3c(N)ncnc32)[C@H](O)[C@@H]1O.CCCCN(CCCC)CCCC.CCCCN(CCCC)CCCC.CCCCN(CCCC)CCCC (stereo in doubt; 10A) [listing 1 of 2 here],–
0.76 µM,0%,–,–,–,–,–,BP(=O)(OC[C@H]1O[C@@H](n2cnc3c(N)ncnc32)[C@H](O)[C@@H]1O)OP(=O)(O)OP(=O)(O)OC[C@H]1O[C@@H](n2cnc3c(N)ncnc32)[C@H](O)[C@@H]1O.CCCCN(CCCC)CCCC.CCCCN(CCCC)CCCC.CCCCN(CCCC)CCCC (stereo in doubt; 10A) [listing 2 of 2 here],EC50 (P2Y purinoceptor 6; 1321-n1): Not Active; EC50 (P2Y purinoceptor 4 [3]; 1321-n1): Not Active; EC50 (P2Y purinoceptor 2 [2]; 1321-n1): Not Active
6.9 µM,2.1%,1.92 µM,–,–,–,–,BP(=O)(OP(=O)(O)OC[C@H]1O[C@@H](n2cnc3c(N)ncnc32)[C@H](O)[C@@H]1O)OP(=O)(O)OP(=O)(O)OC[C@H]1O[C@@H](n2ccc(=O)[nH]c2=O)[C@H](O)[C@@H]1O.CCCCN(CCCC)CCCC.CCCCN(CCCC)CCCC.CCCCN(CCCC)CCCC.CCCCN(CCCC)CCCC (stereo in doubt; 8B) [listing 1 of 2 here],EC50 (P2Y purinoceptor 2 [2]; read-out: EC50): 64.2 µM
6.9 µM,17%,–,–,–,–,–,BP(=O)(OC[C@H]1O[C@@H](n2cnc3c(N)ncnc32)[C@H](O)[C@@H]1O)OP(=O)(O)OP(=O)(O)OP(=O)(O)OC[C@H]1O[C@@H](n2cnc3c(N)ncnc32)[C@H](O)[C@@H]1O.CCCCN(CCCC)CCCC.CCCCN(CCCC)CCCC.CCCCN(CCCC)CCCC.CCCCN(CCCC)CCCC (stereo in doubt; 12B) [listing 1 of 2 here],EC50 (P2Y purinoceptor 2 [2]; read-out: EC50): 64.2 µM
1.48 µM,2.5%,–,–,–,–,–,BP(=O)(OC[C@H]1O[C@@H](n2cnc3c(N)ncnc32)[C@H](O)[C@@H]1O)OP(=O)(O)OP(=O)(O)OP(=O)(O)OC[C@H]1O[C@@H](n2cnc3c(N)ncnc32)[C@H](O)[C@@H]1O.CCCCN(CCCC)CCCC.CCCCN(CCCC)CCCC.CCCCN(CCCC)CCCC.CCCCN(CCCC)CCCC (stereo in doubt; 12A) [listing 1 of 2 here],EC50 (P2Y purinoceptor 6; 1321-n1): Not Active; EC50 (P2Y purinoceptor 4 [3]; 1321-n1): Not Active; EC50 (P2Y purinoceptor 2 [2]; read-out: EC50): 25.9 µM
–,6%,0.3 µM,–,–,–,–,BP(=O)(OC[C@H]1O[C@@H](n2ccc(=O)[nH]c2=O)[C@H](O)[C@@H]1O)OP(=O)(O)OP(=O)(O)OC[C@H]1O[C@@H](n2ccc(=O)[nH]c2=O)[C@H](O)[C@@H]1O.CCCCN(CCCC)CCCC.CCCCN(CCCC)CCCC.CCCCN(CCCC)CCCC (stereo in doubt; 11B),–
0.8 µM,4.4%,–,–,–,–,–,BP(=O)(OC[C@H]1O[C@@H](n2cnc3c(N)ncnc32)[C@H](O)[C@@H]1O)OP(=O)(O)OP(=O)(O)OC[C@H]1O[C@@H](n2cnc3c(N)ncnc32)[C@H](O)[C@@H]1O.CCCCN(CCCC)CCCC.CCCCN(CCCC)CCCC.CCCCN(CCCC)CCCC (stereo in doubt; 10B) [listing 1 of 2 here],–
–,–,–,inactive,inactive,inactive,inactive,BP(=O)(OC[C@H]1O[C@@H](n2ccc(=O)[nH]c2=O)[C@H](O)[C@@H]1O)OP(=O)(O)OP(=O)(O)OC[C@H]1O[C@@H](n2ccc(=O)[nH]c2=O)[C@H](O)[C@@H]1O.CCCCN(CCCC)CCCC.CCCCN(CCCC)CCCC.CCCCN(CCCC)CCCC (stereo in doubt; 11A),–
–,–,–,–,–,–,–,Nc1ncnc2c1ncn2[C@@H]1O[C@H](COP(=O)(O)OP(=O)(O)OP(=O)(O)OP(=O)(O)OP(=O)(O)OC[C@H]2O[C@@H](n3cnc4c(N)ncnc43)[C@H](O)[C@@H]2O)[C@@H](O)[C@H]1O,Stability [1]: Unstable
–,–,–,inactive,inactive,inactive,inactive,BP(=O)(OP(=O)(O)OC[C@H]1O[C@@H](n2ccc(=O)[nH]c2=O)[C@H](O)[C@@H]1O)OP(=O)(O)OP(=O)(O)OC[C@H]1O[C@@H](n2cnc3c(N)ncnc32)[C@H](O)[C@@H]1O.CCCCN(CCCC)CCCC.CCCCN(CCCC)CCCC.CCCCN(CCCC)CCCC.CCCCN(CCCC)CCCC (stereo in doubt; 9B) [listing 2 of 2 here],–
–,–,–,inactive,inactive,inactive,inactive,BP(=O)(OC[C@H]1O[C@@H](n2cnc3c(N)ncnc32)[C@H](O)[C@@H]1O)OP(=O)(O)OP(=O)(O)OC[C@H]1O[C@@H](n2cnc3c(N)ncnc32)[C@H](O)[C@@H]1O.CCCCN(CCCC)CCCC.CCCCN(CCCC)CCCC.CCCCN(CCCC)CCCC (stereo in doubt; 10B) [listing 2 of 2 here],–
–,–,–,inactive,inactive,inactive,inactive,BP(=O)(OP(=O)(O)OC[C@H]1O[C@@H](n2cnc3c(N)ncnc32)[C@H](O)[C@@H]1O)OP(=O)(O)OP(=O)(O)OC[C@H]1O[C@@H](n2ccc(=O)[nH]c2=O)[C@H](O)[C@@H]1O.CCCCN(CCCC)CCCC.CCCCN(CCCC)CCCC.CCCCN(CCCC)CCCC.CCCCN(CCCC)CCCC (stereo in doubt; 8B) [listing 2 of 2 here],–
–,–,–,inactive,inactive,inactive,inactive,BP(=O)(OC[C@H]1O[C@@H](n2cnc3c(N)ncnc32)[C@H](O)[C@@H]1O)OP(=O)(O)OP(=O)(O)OP(=O)(O)OC[C@H]1O[C@@H](n2cnc3c(N)ncnc32)[C@H](O)[C@@H]1O.CCCCN(CCCC)CCCC.CCCCN(CCCC)CCCC.CCCCN(CCCC)CCCC.CCCCN(CCCC)CCCC (stereo in doubt; 12B) [listing 2 of 2 here],–
–,3.5%,0.98 µM,–,–,–,–,BP(=O)(OP(=O)(O)OC[C@H]1O[C@@H](n2ccc(=O)[nH]c2=O)[C@H](O)[C@@H]1O)OP(=O)(O)OP(=O)(O)OC[C@H]1O[C@@H](n2ccc(=O)[nH]c2=O)[C@H](O)[C@@H]1O.CCCCN(CCCC)CCCC.CCCCN(CCCC)CCCC.CCCCN(CCCC)CCCC.CCCCN(CCCC)CCCC (stereo in doubt; 7B),EC50 (P2Y purinoceptor 2 [2]; 1321-n1): Not Active
–,–,–,inactive,inactive,inactive,inactive,BP(=O)(OC[C@H]1O[C@@H](n2cnc3c(N)ncnc32)[C@H](O)[C@@H]1O)OP(=O)(O)OP(=O)(O)OP(=O)(O)OC[C@H]1O[C@@H](n2cnc3c(N)ncnc32)[C@H](O)[C@@H]1O.CCCCN(CCCC)CCCC.CCCCN(CCCC)CCCC.CCCCN(CCCC)CCCC.CCCCN(CCCC)CCCC (stereo in doubt; 12A) [listing 2 of 2 here],–
–,11.3%,3.9 µM,–,–,–,–,BP(=O)(OC[C@H]1O[C@@H](n2ccc(=O)[nH]c2=O)[C@H](O)[C@@H]1O)OP(=O)(O)OP(=O)(O)OP(=O)(O)OC[C@H]1O[C@@H](n2ccc(=O)[nH]c2=O)[C@H](O)[C@@H]1O.CCCCN(CCCC)CCCC.CCCCN(CCCC)CCCC.CCCCN(CCCC)CCCC.CCCCN(CCCC)CCCC (stereo in doubt; 13B),EC50 (P2Y purinoceptor 4 [3]; read-out: EC50): 16.8 µM; EC50 (P2Y purinoceptor 2 [2]; read-out: EC50): 24.6 µM
